For experiment [1], the system named is unidentified adenovirus. Put plainly: Effective concentration for the inhibition of adenovirus. The class given is functional, organism-based. An outline of the steps:
(§1)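 HEL fibroblasts, confluent, infected on day 0 with 100 CCID50 of human adenovirus type 2 or type 3. After 2 h adsorption at 37 °C, virus was removed and replaced by serial compound dilutions. Cytopathic effect was scored microscopically on day 7-10 p.i. to derive EC50 and minimum cytotoxic concentration.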

In experiment [2] the test system is CCRF-CEM. Kind of experiment: In vitro cytotoxicity against CCRF-CEM lymphoblastoid cells. The class given is functional, Homo sapiens. An outline of the steps: (§2)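 Cells were grown for 72 h at a constant compound concentration of 10 µM, then counted. Growth inhibition is given relative to cell counts in control cultures grown in medium without compound. Lines: mouse L1210 and L929, human HeLaS3 and CCRF-CEM.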

For experiment [3], the system named is CCRF-CEM. Kind of experiment: Inhibition of Human immunodeficiency virus (HIV) -1 III B strain induced cytopathicity in CEM cell line. The class given is functional, cell-based. An outline of the steps:
(§3)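 CEM cells were infected with 100 CCID50 per mL of HIV-1 (IIIB) or HIV-2 (ROD). Cells were seeded into wells containing dilutions of compound and incubated 4 days at 37 °C. CEM giant cell formation was then examined microscopically.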
A general note: Protection from cytopathic effect is a common read-out in antiviral testing.

Experiment [4] deals with CCRF-CEM. Kind of experiment: Inhibition of Human immunodeficiency virus (HIV)-2 ROD strain induced cytopathicity in CEM cell line. The class given is functional, cell-based. An outline of the steps:
as §3

The subject of experiment [5] is Moloney murine sarcoma virus. Kind of experiment: Inhibition of moloney sarcoma virus (MSV) induced cytopathicity in C3H/3T3 embryo fibroblast cells. The class given is functional, organism-based. A digest of the protocol: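 C3H/3T3 murine embryo fibroblasts were seeded in 48-well plates and infected 24 h later with 80 focus-forming units of MSV. MSV stock was prepared from tumours in NMRI mice. Virus adsorbed for 10-120 min at 37 °C, then fresh medium with compound dilutions was added. Transformation was examined microscopically after 6 days.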

The test system of experiment [6] is E6SM. Put plainly: Inhibition of Herpes simplex virus-1, KOS strain induced cytopathicity in E6SM cell line. The class given is functional, cell-based. The following applies: Homo sapiens. A digest of the protocol:
(§4)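 Inhibition of virus-induced cytopathicity in confluent cell cultures in 96-well plates inoculated with 100 CCID50 of virus; 1 CCID50 is the virus dose infecting 50% of cultures. EC50 is based on reduction of cytopathicity.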

The subject of experiment [7] is E6SM. Kind of experiment: Inhibition of Herpes simplex virus-2 (G strain) induced cytopathicity in E6SM cell line. The class given is functional, cell-based. To be noted: Homo sapiens. An outline of the steps:
as §4

The test system of experiment [8] is E6SM. Put plainly: Inhibition of thymidine kinase deficient Herpes simplex virus-1 VMW 1837 strain induced cytopathicity in E6SM cell line. The following applies: Homo sapiens. The class given is functional, cell-based. A digest of the protocol:
as §4

The test system of a further experiment is Human alphaherpesvirus 3. Kind of experiment: Inhibition of Thymidine kinase deficient (TK-) Varicella-Zoster virus (VZV) 07/1 strain induced cytopathicity n HEL cell line. The class given is functional, organism-based. To be noted: Human alphaherpesvirus 3, tk-07, HEL. A digest of the protocol:
as §4

Experiment [9] concerns HEL. Put plainly: Inhibition of Thymidine kinase deficient (TK-) Varicella-Zoster virus (VZV) YS/R strain induced cytopathicity in HEL cell line. The class given is functional, cell-based. The following applies: Homo sapiens. An outline of the steps: as §4
Experiment [10] has as its system HEL. Put plainly: Inhibition of Varicella-Zoster virus (VZV) OKA strain induced cytopathicity in HEL cell line. The class given is functional, cell-based. The following applies: Homo sapiens. An outline of the steps:
as §4

Experiment [11] concerns HEL. Kind of experiment: Inhibition of Varicella-Zoster virus (VZV) YS strain induced cytopathicity in HEL cell line. To be noted: Homo sapiens. The class given is functional, cell-based. A digest of the protocol: as §4
The test system of experiment [12] is HeLa. Kind of experiment: (§5) In vitro cytotoxicity against human cervix carcinoma HeLa S3 cells. The class given is functional. Also noted: concentration or dose not given beside the values. A digest of the protocol:
as §2

Experiment [13] concerns L929. Kind of experiment: (§6) In vitro cytotoxicity against murine L929 cells. The class given is functional, Mus musculus. Also noted: concentration or dose not given beside the values. An outline of the steps:
as §2

The subject of experiment [14] is L1210. Kind of experiment: (§7) In vitro cytotoxicity against L1210 mouse leukemia cells. The class given is functional. Also noted: concentration or dose not given beside the values. A digest of the protocol: as §2
Experiment [15] deals with CCRF-CEM. Kind of experiment: (§8) In vitro cytotoxicity against CCRF-CEM T lymphoblastoid cells. The class given is functional, Homo sapiens. Also noted: concentration or dose not given beside the values. An outline of the steps:
as §2

Experiment [16] relates to CCRF-CEM. Put plainly: Inhibitory activity against CCRF-CEM cells. The class given is functional, cell-based. To be noted: Homo sapiens. An outline of the steps: (§9)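 CCRF-CEM, L1210 and L929 cells were grown with compound for 72 h and then counted. Cell growth inhibition is expressed relative to untreated control cultures, and IC50 is given in µM.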
In experiment [17] the test system is L1210. Kind of experiment: Inhibitory activity against L1210 cells. To be noted: Mus musculus. The class given is functional, cell-based. A digest of the protocol: as §9
The test system of experiment [18] is L929. Put plainly: Inhibitory activity against L929 cells. The class given is functional, cell-based. The following applies: Mus musculus. A digest of the protocol: as §9
In experiment [19] the test system is HEL. Kind of experiment: Inhibitory activity against HEL cell proliferation. The class given is functional, cell-based. The following applies: Homo sapiens.
Experiment [20] has as its system unidentified adenovirus. Put plainly: In vitro antiadenovirus activity. The class given is functional, organism-based. A digest of the protocol: as §1
Experiment [21] concerns CCRF-CEM. Described as §8. The class given is functional, Homo sapiens. A digest of the protocol: as §2
Experiment [22] relates to HeLa. The experiment is described as §5. The class given is functional. A digest of the protocol: as §2
In experiment [23] the test system is L929. Described as §6. The class given is functional, Mus musculus. An outline of the steps: as §2
Experiment [24] relates to L1210. The experiment is described as §7. The class given is functional. A digest of the protocol: as §2

In brackets after ≈: the same amount, converted by molar mass.

Broadly, the EC50 is the concentration at which the effect is half-maximal. One may read the IC50 as the concentration that inhibits the measured activity by half.

As for `Nc1ncnc2c1ncn2C[C@@H](CO)OCP(=O)(O)O`, it took 0.24 µg/mL (≈ 0.792 µM) to reach a half-maximal effect in the experiment on unidentified adenovirus [1] (EC50).
For the compound `Nc1cc(OCCOCP(=O)(O)O)ncn1`, the Control is given as 95% in the experiment with CCRF-CEM [2], 86% in the experiment with HeLa [12], 84% in the experiment with L929 [13] and 81% in the experiment on L1210 [14]. The EC50 in the experiment with CCRF-CEM [3] is above 100 µg/mL; with CCRF-CEM [4] it was above 100 µg/mL; in experiment [5], 13 µg/mL (≈ 52.2 µM); in the experiment with E6SM [6], above 16 µg/mL; in the experiment on E6SM [7], above 16 µg/mL; in the experiment on E6SM [8], above 16 µg/mL. Further, the EC50 with Human alphaherpesvirus 3, in the experiment with HEL [9], with HEL [10] and in the experiment with HEL [11] was above 50 µg/mL each time.
For `Nc1cc(OCCOCP(=O)(O)O)nc(N)n1`, the Control in the experiment with CCRF-CEM [15] is on record as 63%; in the experiment on HeLa [12] it was 89%; in the experiment with L929 [13] it was 61%; with L1210 [14], 62%. In addition, the EC50 in the experiment with CCRF-CEM [3] worked out at 0.8 µg/mL (≈ 3.03 µM); in the experiment on CCRF-CEM [4] it was 0.43 µg/mL (≈ 1.63 µM); in experiment [5] it was 0.04 µg/mL (≈ 0.151 µM); in the experiment on E6SM [6], 6.5 µg/mL (≈ 24.6 µM); with E6SM [7] it was 24 µg/mL (≈ 90.8 µM); in the experiment on E6SM [8], 9.6 µg/mL (≈ 36.3 µM). Moreover, the EC50 stood at 2.5 µg/mL (≈ 9.46 µM) in the experiment on Human alphaherpesvirus 3, 1.6 µg/mL (≈ 6.06 µM) in the experiment with HEL [9], 1.2 µg/mL (≈ 4.54 µM) with HEL [10] and 1.1 µg/mL (≈ 4.16 µM) in the experiment on HEL [11]. Further, the IC50 in the experiment with CCRF-CEM [16] is 12.4 µM; in the experiment with L1210 [17] it was 25 µM; in the experiment on L929 [18], 25 µM; in the experiment with HEL [19], 50 µg/mL (≈ 189 µM).
Consider `Nc1cc(SCCOCP(=O)(O)O)nc(N)n1`, for which the Control worked out at 89% with CCRF-CEM [15], 98% with HeLa [12], 88% in the experiment with L929 [13] and 83% with L1210 [14]. Further, the EC50 was 5.5 µg/mL (≈ 19.6 µM) in the experiment on CCRF-CEM [3]; 3 µg/mL (≈ 10.7 µM) in the experiment with CCRF-CEM [4]; 1.7 µg/mL (≈ 6.07 µM) in experiment [5]; 29 µg/mL (≈ 103 µM) in the experiment with E6SM [6]; at least 80 µg/mL in the experiment with E6SM [7]; 48 µg/mL (≈ 171 µM) in the experiment on E6SM [8]. Besides, the EC50 stood at 20 µg/mL (≈ 71.4 µM) in the experiment on Human alphaherpesvirus 3; 15 µg/mL (≈ 53.5 µM) in the experiment on HEL [9]; 7.5 µg/mL (≈ 26.8 µM) in the experiment on HEL [10]; 7 µg/mL (≈ 25 µM) with HEL [11]; 78 µg/mL (≈ 278 µM) in the experiment on unidentified adenovirus [20]; 50 µg/mL (≈ 178 µM) in the experiment with HEL [19].
Turning to `Nc1nc(NC2CC2)cc(OCCOCP(=O)(O)O)n1`, the Control with CCRF-CEM [21] is 87%; in the experiment on HeLa [22], 88%; in the experiment on L929 [23], 93%; in the experiment with L1210 [24], 71%. Moreover, the EC50 in the experiment on CCRF-CEM [3] was above 100 µg/mL; in the experiment with CCRF-CEM [4] it was above 100 µg/mL; in experiment [5], above 40 µg/mL; in the experiment on E6SM [6], 240 µg/mL (≈ 789 µM); in the experiment on E6SM [7], above 80 µg/mL; with E6SM [8], 240 µg/mL (≈ 789 µM). For the same compound, the EC50 is above 50 µg/mL in the experiment with Human alphaherpesvirus 3, above 50 µg/mL with HEL [9], above 20 µg/mL in the experiment with HEL [10] and above 50 µg/mL with HEL [11].
Consider `Nc1nc(N)c2ncn(CCOCP(=O)(O)O)c2n1` [PMEDAP], for which the EC50 in the experiment on unidentified adenovirus [1] is 47 µg/mL (≈ 163 µM).

(Values after ChEMBL document CHEMBL1135936, “6-[2-(Phosphonomethoxy)alkoxy]pyrimidines with antiviral activity” (J Med Chem, 2002).)
